Measurements: ChEMBL document CHEMBL1151729 (J Med Chem, 2008)
Activity calls are given as the source filed them. The rule behind the calls is not given here.

Assays:
Galectin-7 = Galectin-7 (Homo sapiens, UniProt P47929); assay: Binding affinity to galectin 7 at 0 degC by fluorescence polarization assay
Galectin-9 = Galectin-9 (Homo sapiens, UniProt O00182); assay: Binding affinity to galectin 9N terminal domain at 0 degC by fluorescence polarization assay
Galectin-1 [1] = target: T1, Galectin-1 (Homo sapiens, UniProt P09382); assay: Binding affinity to galectin 1 at 0 degC by fluorescence polarization assay
T1 sequence (P09382 whole entry, the tested form may be a part): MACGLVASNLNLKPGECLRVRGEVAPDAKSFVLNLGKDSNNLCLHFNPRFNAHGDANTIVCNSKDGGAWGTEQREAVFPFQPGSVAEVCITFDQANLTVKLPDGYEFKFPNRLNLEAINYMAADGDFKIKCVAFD

Galectin-8 = target: T2, Galectin-8 (Homo sapiens, UniProt O00214); assay: (§1) Binding affinity to galectin 8N terminal domain at 20 degC by fluorescence polarization assay
T2 sequence (O00214 whole entry): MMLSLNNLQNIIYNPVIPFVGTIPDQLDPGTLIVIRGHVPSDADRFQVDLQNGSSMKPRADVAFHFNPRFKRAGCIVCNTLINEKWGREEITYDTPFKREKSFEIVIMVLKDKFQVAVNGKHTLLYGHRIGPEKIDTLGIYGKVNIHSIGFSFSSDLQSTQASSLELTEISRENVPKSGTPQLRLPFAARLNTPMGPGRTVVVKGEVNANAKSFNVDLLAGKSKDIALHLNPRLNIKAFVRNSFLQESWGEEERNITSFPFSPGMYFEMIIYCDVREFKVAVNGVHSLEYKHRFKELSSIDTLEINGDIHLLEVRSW

Galectin-3 = Galectin-3 (Homo sapiens, UniProt P17931); assay: Binding affinity to galectin 3 at 20 degC by fluorescence polarization assay
Galectin-3, sequence (P17931 whole entry): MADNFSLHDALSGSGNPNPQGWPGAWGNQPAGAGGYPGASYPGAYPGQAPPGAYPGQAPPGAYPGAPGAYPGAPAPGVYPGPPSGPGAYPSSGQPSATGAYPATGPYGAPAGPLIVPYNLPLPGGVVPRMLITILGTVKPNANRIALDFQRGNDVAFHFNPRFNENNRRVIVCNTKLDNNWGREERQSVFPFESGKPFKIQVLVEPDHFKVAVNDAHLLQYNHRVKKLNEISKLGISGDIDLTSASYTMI

A549 [2] = assay: Antimigratory effect in human A549 cells assessed as cell motility at 10 nM after 24 hrs relative to control; format: functional, cell-based
Summary of the method: (§2)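 Cell motility of human A549 non-small-cell lung and PC-3 hormone-refractory prostate cancer cells measured by computer-assisted phase-contrast quantitative videomicroscopy over 12 h and 24 h with inhibitor at 1, 10 or 100 nM. Motility calculated in µm per hour and expressed as % of untreated control (100%). Triplicate experiments, mean ± SEM, Mann-Whitney test versus control.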

PC-3 [3] = assay: Antimigratory effect in human PC-3 cells assessed as cell motility at 100 nM after 24 hrs relative to control; format: functional, cell-based; summary of the method: as §2
Galectin-1 [4] = target: T1, Galectin-1; assay: Binding affinity to galectin 1 at 20 degC by fluorescence polarization assay
[5] = target: T3, Galectin-8 (Homo sapiens) (UniProt O00214); assay: as §1
T3 sequence (whole entry): T2 sequence (O00214 whole entry)

PC-3 [6] = assay: Antimigratory effect in human PC-3 cells assessed as cell motility at 1 nM after 24 hrs relative to control; format: functional, cell-based; summary of the method: as §2
A549 [7] = assay: Antimigratory effect in human A549 cells assessed as cell motility at 100 nM after 24 hrs relative to control; format: functional, cell-based; summary of the method: as §2

Galectin-9, sequence (O00182 whole entry, the tested form may be a part): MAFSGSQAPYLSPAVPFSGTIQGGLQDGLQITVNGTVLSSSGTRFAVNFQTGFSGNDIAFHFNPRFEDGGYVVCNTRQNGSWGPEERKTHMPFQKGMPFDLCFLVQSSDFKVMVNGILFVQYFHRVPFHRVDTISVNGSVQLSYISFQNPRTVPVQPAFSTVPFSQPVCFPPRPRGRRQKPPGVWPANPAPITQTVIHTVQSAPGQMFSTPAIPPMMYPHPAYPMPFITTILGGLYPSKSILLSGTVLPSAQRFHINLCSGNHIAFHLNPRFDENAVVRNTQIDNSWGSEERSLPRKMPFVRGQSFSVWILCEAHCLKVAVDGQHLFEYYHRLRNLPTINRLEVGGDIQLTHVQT
Galectin-7, sequence (P47929 whole entry, the tested form may be a part): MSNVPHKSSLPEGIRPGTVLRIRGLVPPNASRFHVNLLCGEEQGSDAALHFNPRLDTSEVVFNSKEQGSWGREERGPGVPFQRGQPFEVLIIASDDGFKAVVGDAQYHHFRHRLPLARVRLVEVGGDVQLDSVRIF

Row | SMILES | Kd (Galectin-7) [µM] | Kd (Galectin-9) [µM] | Kd (Galectin-1 [1]) [µM] | Kd (Galectin-8) [µM] | Kd (Galectin-3) [µM] | Activity (A549 [2]) | Activity (PC-3 [3]) | Kd (Galectin-1 [4]) [µM] | Activity [5] | Activity (PC-3 [6]) | Activity (A549 [7])
1 | O=C(N[C@H]1[C@@H](O)[C@@H](CO)O[C@@H](S[C@@H]2O[C@H](CO)[C@H](O)[C@H](NC(=O)c3ccc4ccccc4c3)[C@H]2O)[C@@H]1O)c1ccc2ccccc2c1 | 1.7 | 0.73 | 9.6 | > 100 | 0.16 | – | – | – | – | – | –
2 | COc1cccc(C(=O)O[C@H]2[C@@H](O)[C@@H](CO)O[C@@H](S[C@@H]3O[C@H](CO)[C@H](O)[C@H](OC(=O)c4cccc(OC)c4)[C@H]3O)[C@@H]2O)c1 | 22 | 1.4 | – | 42 | 0.69 | Active | Active | 4.4 | – | – | –
3 | Cc1ccc(C(=O)O[C@H]2[C@@H](O)[C@@H](CO)O[C@@H](S[C@@H]3O[C@H](CO)[C@H](O)[C@H](OC(=O)c4ccc(C)cc4)[C@H]3O)[C@@H]2O)cc1 | 190 | 15 | – | 135 | 3.6 | – | – | 10.3 | – | – | –
4 | CO[C@@H]1O[C@H](CO)[C@@H](O[C@@H]2O[C@H](CO)[C@H](O)[C@H](NC(=O)c3cccc4ccccc34)[C@H]2O)[C@H](O)[C@H]1NC(C)=O | 7.6 | > 100 | 25 | – | 4.4 | – | – | – | Active | – | –
5 | COc1cccc(C(=O)N[C@H]2[C@@H](O)[C@@H](CO)O[C@@H](S[C@@H]3O[C@H](CO)[C@H](O)[C@H](NC(=O)c4cccc(OC)c4)[C@H]3O)[C@@H]2O)c1 | 2.1 | 1.8 | 2 | 100 | – | – | – | – | – | – | –
6 | O=C(O[C@H]1[C@@H](O)[C@@H](CO)O[C@@H](S[C@@H]2O[C@H](CO)[C@H](O)[C@H](OC(=O)c3cccc4ccccc34)[C@H]2O)[C@@H]1O)c1cccc2ccccc12 | 24 | 8.3 | – | 24 | 3.8 | – | – | 16.8 | – | Active | Active
7 | O=C(N[C@H]1[C@@H](O)[C@@H](CO)O[C@@H](S[C@@H]2O[C@H](CO)[C@H](O)[C@H](NC(=O)c3ccccc3)[C@H]2O)[C@@H]1O)c1ccccc1 | 4.3 | 7 | 35 | – | – | – | – | – | Active | – | –
8 | O=C(O[C@H]1[C@@H](O)[C@@H](CO)O[C@@H](S[C@@H]2O[C@H](CO)[C@H](O)[C@H](OC(=O)c3ccccc3)[C@H]2O)[C@@H]1O)c1ccccc1 | 22 | 2.2 | – | 104 | 1.6 | – | – | 6.4 | – | – | –
9 | O=C(O[C@H]1[C@@H](O)[C@@H](CO)O[C@@H](S[C@@H]2O[C@H](CO)[C@H](O)[C@H](OC(=O)c3ccc4ccccc4c3)[C@H]2O)[C@@H]1O)c1ccc2ccccc2c1 | 48 | 2.8 | – | 100 | 10.7 | – | – | 14.7 | – | – | –
10 | CC(=O)N[C@@H]1[C@@H](O)[C@H](O[C@@H]2O[C@H](CO)[C@H](O)[C@H](O)[C@H]2O)[C@@H](CO)O[C@H]1O | 550 | 490 | – | 1000 | 59 | – | – | – | – | – | –
11 | CO[C@@H]1O[C@H](CO)[C@@H](O[C@@H]2O[C@H](CO)[C@H](O)[C@H](O)[C@H]2O)[C@H](O)[C@H]1OC(=O)c1cccc2ccccc12 | 54 | 1.6 | 14 | 530 | 2.5 | – | – | – | – | – | –
